The subject of assay [1] is Staphylococcus haemolyticus. As to the kind of experiment: Antibacterial activity against methicillin-resistant, coagulase-negative, constitutive MLS-resistant Staphylococcus haemolyticus PU 19 by broth microdilution method. The format is functional. The method in brief: (§1)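 MIC by broth microdilution following CLSI (2010) recommendations, using clinical isolates identified by 16S rDNA sequencing and labelled by genotype and phenotype. S. aureus ATCC 29213 and S. pneumoniae ATCC 49619 were run as control strains, and azithromycin, clarithromycin and 3-OH-clarithromycin were tested as reference agents.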

The test system of assay [2] is Streptococcus pyogenes. In words: Antibacterial activity against constitutive MLS-resistant Streptococcus pyogenes A 2 by broth microdilution method. The format is functional. The method in brief: as §1
Assay [3] deals with Streptococcus pneumoniae. In words: Antibacterial activity against efflux,penicillin-susceptible Streptococcus pneumoniae PU 09 by broth microdilution method. It counts as functional. The method, boiled down:
(§2)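 MIC read by broth microdilution following CLSI (2010) guidance. The clinical isolates were identified by 16S rDNA sequencing and labelled by genotype and phenotype. S. aureus ATCC 29213 and S. pneumoniae ATCC 49619 were the control strains. Azithromycin, clarithromycin and 3-OH-clarithromycin were run as reference compounds.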
For orientation: Broth dilution looks for growth in wells or tubes with falling amounts of substance.

Assay [4] has as its system Staphylococcus aureus. In words: Antibacterial activity against erythromycin-susceptible Staphylococcus aureus ATCC 29213 by broth microdilution method. It counts as functional. The method, boiled down:
as §2

Assay [5] concerns Streptococcus pneumoniae. In words: Antibacterial activity against penicillin-, constitutive MLS-resistant Streptococcus pneumoniae PU 11 by broth microdilution method. The format is functional. The method, boiled down: as §1
For assay [6], the system named is Staphylococcus aureus. In words: Antibacterial activity against methicillin-susceptible, inducible MLS-resistant Staphylococcus aureus PU 64 by broth microdilution method. The format is functional. The method in brief:
as §1

The subject of assay [7] is Staphylococcus epidermidis. As to the kind of experiment: Antibacterial activity against methicillin-resistant, constitutive MLS-resistant Staphylococcus epidermidis E2 by broth microdilution method. The format is functional. The method in brief: as §1
The test system of assay [8] is Staphylococcus epidermidis. In words: Ratio of MIC for azithromycin to compound for methicillin-susceptible, inducible MLS-resistant Staphylococcus epidermidis E1 by broth microdilution method. It counts as functional.
Assay [9] has as its system Staphylococcus epidermidis. In words: Ratio of MIC for clarithromycin to compound for methicillin-susceptible, inducible MLS-resistant Staphylococcus epidermidis E1 by broth microdilution method. The format is functional.
In assay [10] the test system is Staphylococcus hominis. In words: Antibacterial activity against methicillin-resistant, coagulase-negative, inducible MLS-resistant Staphylococcus hominis E3 by broth microdilution method. It counts as functional. The method, boiled down:
as §1

Assay [11] relates to Staphylococcus epidermidis. As to the kind of experiment: Antibacterial activity against methicillin-susceptible, inducible MLS-resistant Staphylococcus epidermidis E1 by broth microdilution method. It counts as functional. The method in brief:
as §1

Assay [12] has as its system Staphylococcus aureus. In words: Antibacterial activity against methicillin-, constitutive MLS-resistant […] by broth microdilution method. The format is functional. The method, boiled down:
as §1

Assay [13] concerns Streptococcus pneumoniae. As to the kind of experiment: Antibacterial activity against erythromycin-susceptible Streptococcus pneumoniae ATCC 49619 by broth microdilution method. The format is functional. The method in brief: as §2
Assay [14] deals with Streptococcus pyogenes. As to the kind of experiment: Antibacterial activity against erythromycin-susceptible Streptococcus pyogenes A 3 by broth microdilution method. The format is functional. The method in brief:
as §2

In assay [15] the test system is Streptococcus pneumoniae. As to the kind of experiment: Antibacterial activity against penicillin-susceptible, constitutive MLS-resistant Streptococcus pneumoniae PU 27 by broth microdilution method. It counts as functional. The method in brief:
as §1

The test system of assay [16] is Staphylococcus aureus. In words: Antibacterial activity against methicillin-, inducible MLS-resistant Staphylococcus aureus PU 32 by broth microdilution method.
The test system of assay [17] is Streptococcus dysgalactiae. As to the kind of experiment: Antibacterial activity against efflux, erythromycin-resistant Streptococcus dysgalactiae A 1 by broth microdilution method. It counts as functional. The method, boiled down: as §1
The test system of assay [18] is Streptococcus pneumoniae. As to the kind of experiment: Ratio of MIC for clarithromycin to compound for efflux,penicillin-susceptible Streptococcus pneumoniae PU 09 by broth microdilution method. It counts as functional. The method, boiled down:
(§3)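 MICs of the test compounds and of the reference macrolides (azithromycin, clarithromycin) were determined side by side by broth microdilution following CLSI (2010). The clinical isolates were identified by 16S rDNA sequencing and labelled by genotype and phenotype. S. aureus ATCC 29213 and S. pneumoniae ATCC 49619 served as control strains.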

The subject of assay [19] is Streptococcus dysgalactiae. As to the kind of experiment: Ratio of MIC for azithromycin to compound for efflux, erythromycin-resistant Streptococcus dysgalactiae A 1 by broth microdilution method. It counts as functional. The method, boiled down:
as §3

The test system of assay [20] is Staphylococcus hominis. As to the kind of experiment: Ratio of MIC for clarithromycin to compound for methicillin-resistant, coagulase-negative, inducible MLS-resistant Staphylococcus hominis E3 by broth microdilution method. It counts as functional. The method, boiled down:
as §3

For assay [21], the system named is Streptococcus pneumoniae. In words: Ratio of MIC for azithromycin to compound for efflux,penicillin-susceptible Streptococcus pneumoniae PU 09 by broth microdilution method. It counts as functional. The method, boiled down:
as §3

For assay [22], the system named is Staphylococcus hominis. In words: Ratio of MIC for azithromycin to compound for methicillin-resistant, coagulase-negative, inducible MLS-resistant Staphylococcus hominis E3 by broth microdilution method. It counts as functional. The method, boiled down: as §3
For assay [23], the system named is Staphylococcus aureus. In words: Antibacterial activity against methicillin-, inducible MLS-resistant […] by broth microdilution method. It counts as functional. The method in brief:
as §1

The subject of assay [24] is Streptococcus dysgalactiae. In words: Ratio of MIC for clarithromycin to compound for efflux, erythromycin-resistant Streptococcus dysgalactiae A 1 by broth microdilution method. The format is functional. The method, boiled down: as §3

From ChEMBL document CHEMBL1944546, “Structure-activity relationships of novel alkylides: 3-O-arylalkyl clarithromycin derivatives with improved antibacterial activities” (2012) come the findings set out here.

Values after ≈ are worked out from the molar mass of the structure shown.

With `CC[C@H]1OC(=O)[C@H](C)[C@@H](O/C=C\Cc2cncnc2)[C@H](C)[C@@H](O[C@@H]2O[C@H](C)C[C@H](N(C)C)[C@H]2O)[C@](C)(OC)C[C@@H](C)C(=O)[C@H](C)[C@@H](O)[C@]1(C)O`, the minimum inhibitory concentration (MIC) in assay [1] is more than 256 µg/mL; with Streptococcus pyogenes [2], more than 256 µg/mL; against Streptococcus pneumoniae [3], 1 µg/mL (≈ 1.41 µM); with Staphylococcus aureus [4], 8 µg/mL (≈ 11.3 µM); in the assay with Streptococcus pneumoniae [5], more than 256 µg/mL; in the assay on Staphylococcus aureus [6], 8 µg/mL (≈ 11.3 µM). The MIC in assay [7] was more than 256 µg/mL; in the assay on Staphylococcus hominis [10], 8 µg/mL (≈ 11.3 µM); in assay [11], 4 µg/mL (≈ 5.65 µM); against Staphylococcus aureus [12] it was more than 256 µg/mL; with Streptococcus pneumoniae [13], 1 µg/mL (≈ 1.41 µM); against Streptococcus pyogenes [14] it was 4 µg/mL (≈ 5.65 µM). Moreover, the MIC in the assay on Streptococcus pneumoniae [15] is 32 µg/mL (≈ 45.2 µM); in the assay on Staphylococcus aureus [16], 4 µg/mL (≈ 5.65 µM); in assay [17], 4 µg/mL (≈ 5.65 µM). The Ratio in [8] and in [9] was more than 16 each time.
As to `CC[C@H]1OC(=O)[C@H](C)[C@@H](O/C=C\Cc2cncnc2)[C@H](C)[C@@H](O[C@@H]2O[C@H](C)C[C@H](N(C)C)[C@H]2O)[C@](C)(OC)C[C@@H](C)/C(=N\O)[C@H](C)[C@H]2OC(=O)O[C@@]21C`, the minimum inhibitory concentration (MIC) in assay [1] is more than 256 µg/mL; against Streptococcus pyogenes [2], more than 256 µg/mL; in the assay on Streptococcus pneumoniae [3] it was 0.125 µg/mL (≈ 0.167 µM); against Staphylococcus aureus [4] it was 0.5 µg/mL (≈ 0.668 µM); against Streptococcus pneumoniae [5], more than 256 µg/mL; in the assay with Staphylococcus aureus [6] it was 0.25 µg/mL (≈ 0.334 µM). Moreover, the MIC is more than 256 µg/mL in assay [7]; 0.25 µg/mL (≈ 0.334 µM) with Staphylococcus hominis [10]; 0.25 µg/mL (≈ 0.334 µM) in assay [11]; more than 256 µg/mL in the assay with Staphylococcus aureus [12]; 0.032 µg/mL (≈ 0.0427 µM) in the assay on Streptococcus pneumoniae [13]; 0.016 µg/mL (≈ 0.0214 µM) in the assay on Streptococcus pyogenes [14]. Further, the MIC is 1 µg/mL (≈ 1.34 µM) with Streptococcus pneumoniae [15], 0.125 µg/mL (≈ 0.167 µM) in [17] and 0.25 µg/mL (≈ 0.334 µM) against Staphylococcus aureus [23]. The Ratio in the assay on Streptococcus pneumoniae [18] amounted to 32; in assay [8] it was 1024; in assay [19], 32; in the assay with Staphylococcus hominis [20] it was 1024; in [9], 1024; in the assay with Streptococcus pneumoniae [21] it was 32. The figures for the Ratio (with Staphylococcus hominis [22]; in [24]) were 1024 and 32, respectively.
Regarding `CC[C@H]1OC(=O)[C@H](C)[C@@H](OCCCc2cncnc2)[C@H](C)[C@@H](O[C@@H]2O[C@H](C)C[C@H](N(C)C)[C@H]2O)[C@](C)(OC)C[C@@H](C)/C(=N\O)[C@H](C)[C@@H](O)[C@]1(C)O`, the MIC in assay [1] was more than 256 µg/mL; against Streptococcus pyogenes [2], more than 256 µg/mL; in the assay on Streptococcus pneumoniae [3], 2 µg/mL (≈ 2.76 µM); against Staphylococcus aureus [4], 8 µg/mL (≈ 11 µM); with Streptococcus pneumoniae [5], more than 256 µg/mL; in the assay on Staphylococcus aureus [6], 8 µg/mL (≈ 11 µM). Besides, the MIC in [7] is more than 256 µg/mL; in the assay with Staphylococcus hominis [10] it was more than 256 µg/mL; in assay [11] it was 16 µg/mL (≈ 22.1 µM); against Staphylococcus aureus [12], more than 256 µg/mL; against Streptococcus pneumoniae [13] it was 1 µg/mL (≈ 1.38 µM); in the assay on Streptococcus pyogenes [14], 0.5 µg/mL (≈ 0.69 µM). Further, the results for the MIC (in the assay on Streptococcus pneumoniae [15]; in the assay on Staphylococcus aureus [16]; in assay [17]) were 64 µg/mL (≈ 88.3 µM), 8 µg/mL (≈ 11 µM) and 2 µg/mL (≈ 2.76 µM), respectively. Moreover, the Ratio in assay [8] and in [9] was more than 16 throughout.

Broadly, the MIC is the smallest concentration in the dilution series that meets the test's criterion for growth inhibition.
